{
  "source": "paper PMC3960632",
  "about": "(British Journal of Cancer, 2014)",
  "key": {"[1]": {"test_system": "primary CLL cells", "assay": "Primary CLL cell apoptosis", "format": "cell-based, human", "conditions": "24 h; 0.5 mM BEZ, 5 μM MPA, 5.1 μM 4-MDDT; n=4 samples", "in_short": "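Patient blood mononuclear cells isolated on Ficoll, with consent and ethical approval. Co-cultured 10:1 on non-CD40L-expressing L-cell fibroblast stroma in 96-well plates. Treated in triplicate for 24 h against solvent control. Viability read by annexin V/propidium iodide staining and flow cytometry; n=4 patient samples ± s.e.m.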"}, "[2]": {"test_system": "HL-60, K562 and KG1a AML cell lines", "assay": "Cumulative cell counts / viability of AML cell lines", "format": "cell-based", "conditions": "7 days, 5 μM MPA, 50 μM 4-MDDT", "in_short": "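HL60, K562 and KG1a cells kept in RPMI-1640 with L-glutamine, 10% heat-inactivated FBS and penicillin/streptomycin at 37 °C, 5% CO2, passaged every 2 days at 0.25–1.5 × 10^6 cells/ml. Treated 7 days at 1 × 10^4 cells/well or 0.25 × 10^6 cells/ml in flasks, with DMSO/ethanol solvent controls. Cumulative viable counts by manual counting or flow cytometry with viable gates and counting beads. Mean of ≥3 experiments ± s.e.m.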"}, "[3]": {"test_system": "HL-60 cells", "assay": "HL-60 differentiation", "format": "cell-based", "conditions": "5 μM MPA, 50 μM 4-MDDT", "in_short": "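HL-60 cells grown in RPMI-1640 with 10% heat-inactivated FBS at 37 °C, 5% CO2. Treated 7 days and re-fed and re-treated every 2 days, with solvent controls. At day 7, PE-CD11b staining read by flow cytometry, mean of ≥3 experiments ± s.e.m. Cytospins from 75–100 μl of culture were air-dried, methanol-fixed and Jenner–Giemsa stained for morphology.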"}, "[4]": {"test_system": "recombinant AKR1C1-4", "conditions": "ref Hebert et al, 2013; cited from earlier work"}, "[5]": {"assay": "Stability of the DMSO solution", "format": "physicochemical", "conditions": "solution in DMSO"}, "[6]": {"target": "T1, recombinant AKR1C3 (Homo sapiens, UniProt P42330)", "T1 sequence (P42330 1-323)": "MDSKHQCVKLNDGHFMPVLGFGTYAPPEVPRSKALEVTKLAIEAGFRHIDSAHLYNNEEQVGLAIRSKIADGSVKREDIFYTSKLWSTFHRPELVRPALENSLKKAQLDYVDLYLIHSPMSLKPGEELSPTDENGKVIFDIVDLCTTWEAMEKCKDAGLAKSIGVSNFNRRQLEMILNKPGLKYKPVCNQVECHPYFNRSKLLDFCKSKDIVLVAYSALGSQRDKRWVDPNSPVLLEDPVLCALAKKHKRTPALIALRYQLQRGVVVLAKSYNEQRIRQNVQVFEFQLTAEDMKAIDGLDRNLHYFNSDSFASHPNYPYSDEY", "assay": "AKR1C-diaphorase", "format": "biochemical", "conditions": "freshly prepared solution"}},
  "data": [
    {"smiles": "CC(C)(Oc1ccc(CCNC(=O)c2ccc(Cl)cc2)cc1)C(=O)O", "note": "[BEZ, bezafibrate]", "values": [
      {"measurement": "apoptosis of CLL cells, single agent", "setting": "[1]", "result": "neither BEZ nor MPA as single agents markedly increased apoptosis"}
    ]},
    {"smiles": "CC(=O)O[C@]1(C(C)=O)CC[C@H]2[C@@H]3C[C@H](C)C4=CC(=O)CC[C@]4(C)[C@H]3CC[C@@]21C", "note": "[MPA, medroxyprogesterone acetate]", "values": [
      {"measurement": "AML cell killing when combined with BEZ", "setting": "[2]; with 0.5 mM BEZ, NCI compounds at 10 times the IC50, 10 μM A1/A6/A9", "result": "greatly enhanced AML cell killing"},
      {"measurement": "anti-proliferative effect, agent alone", "setting": "[2]; NCI compounds at 10 times the IC50", "result": "moderate but statistically anti-proliferative effect"},
      {"measurement": "HL-60 cell differentiation in response to ATRA", "setting": "[3]; day 7, with 10 nM ATRA", "result": "promoted the differentiation of HL-60 cells"},
      {"measurement": "HL-60 cell differentiation (CD11b, phenotypic changes) combined with BEZ", "setting": "[3]; day 7, with 0.5 mM BEZ", "result": "strongly promoted HL-60 cell differentiation"},
      {"measurement": "apoptosis of CLL cells, single agent", "setting": "[1]", "result": "neither BEZ nor MPA as single agents markedly increased apoptosis"}
    ]},
    {"smiles": "O=C(N1CCOCC1)N1CCN(c2ccc(Cl)cc2)CC1", "note": "[A9, [4-(4-chloro-phenyl)-piperazin-1-yl]-morpholin-4-yl-methanone]", "values": [
      {"measurement": "AKR1C3 selectivity in the CRT screen", "setting": "[4]", "result": "AKR1C3-selective inhibitors"}
    ]},
    {"smiles": "CN(C)[C@@H]1C(O)=C(C(N)=O)C(=O)[C@@]2(O)C(O)=C3C(=O)c4c(O)cccc4[C@@](C)(O)[C@H]3C[C@@H]12", "note": "[tetracycline]", "values": [
      {"measurement": "chemical stability", "setting": "[5]", "result": "rapid conversion of the dissolved tetracycline to an unknown breakdown product"},
      {"measurement": "AKR1C3-inhibitory activity", "setting": "[6]", "result": "no AKR1C3-inhibitory activity"}
    ]},
    {"smiles": "O=C(O)c1cccc(S(=O)(=O)N2CCc3ccccc3C2)c1", "note": "[A1, 3-(3,4-dihydro-1H-isoquinoline-2-sulphonyl)-benzoic acid]", "values": [
      {"measurement": "AKR1C3 selectivity in the CRT screen", "setting": "[4]", "result": "AKR1C3-selective inhibitors"}
    ]}
  ]
}
